Measurements: ChEMBL document CHEMBL1123670, “Inhibitors of cyclic AMP phosphodiesterase. 2. Structural variations of N-cyclohexyl-N-methyl-4-[(1,2,3,5-tetrahydro- 2-oxoimidazo[2,1-b]quinazolin-7-yl)-oxy]butyramide (RS-82856)” (J Med Chem, 1987)

Legend:
[1] = molecular target: T1, Phosphodiesterase; PDE3 & PDE4 (Homo sapiens) (UniProt P27815+Q14432+Q08499+Q07343+Q13370+Q08493); test: In vivo inhibition of cyclic AMP phosphodiesterase from dog heart
In short: (§1)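 Cyclic AMP phosphodiesterase prepared from human platelets (IC50, nM) or from rat or dog heart tissue (IC25, nM). Each agent tested at five inhibitor concentrations in triplicate. IC50/IC25 read graphically from the dose-response curve.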

[2] = molecular target: T2, Phosphodiesterase 3 (Homo sapiens, UniProt Q14432+Q13370); test: In vitro inhibition of cyclic AMP phosphodiesterase from human platelets
[3] = species: Homo sapiens; test: Inhibition of ADP-induced platelet aggregation at 100 uM concentration; type: functional
[4] = molecular target: T2, Phosphodiesterase 3; test: Inhibition of human platelet cAMP phosphodiesterase; in short: as §1
[5] = Inhibition of ADP-induced platelet aggregation; type: functional
In short: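 ADP-induced platelet aggregation. Read-out is the rate of change in percentage transmission of the primary aggregation phase after 5 min incubation. Each agent tested at five concentrations in triplicate, with experiments repeated at least twice using platelets from different donors. IC50 (μM) determined graphically.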

[6] = molecular target: T1, Phosphodiesterase; PDE3 & PDE4 (Homo sapiens); test: Inhibition of canine cardiac cAMP phosphodiesterase; type: protein assay; conditions: Canis lupus familiaris; target entry is the homologue from another species; in short: as §1
[7] = species: Homo sapiens; test: Ratio of IC50 of inhibition of platelet aggregation to IC50 of inhibition of platelet PDE (Efficacy index); type: functional
In short: (§2)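 Efficacy index is the IC50 for inhibition of ADP-induced platelet aggregation divided by the IC50 for human platelet PDE inhibition. Both IC50s come from graphical dose-response curves (five concentrations, triplicate).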

[8] = species: Homo sapiens; test: Ratio of IC50 of inhibition of platelet aggregation to IC50 of inhibition of platelet PDE; type: functional; in short: as §2
[9] = In vivo inhibition of cyclic AMP phosphodiesterase from rat heart; conditions: in the assay text read “In vitro” for “In vivo”; in short: as §1
[10] = molecular target: T2, Phosphodiesterase 3; test: Inhibition of human platelet cAMP phosphodiesterase, 20% inhibition at E-4M
[11] = molecular target: T2, Phosphodiesterase 3; test: Inhibition of human platelet cAMP phosphodiesterase at 10e-4 M
[12] = Canis lupus familiaris; in the assay text read “In vitro” for “In vivo”; target entry is the homologue from another species
[13] = Canis lupus familiaris; target entry is the homologue from another species; in the assay text read “In vitro” for “In vivo”

Structure (SMILES): CN(C(=O)CCCOc1ccc2c(c1)CN1NC(=O)NC1=N2)C1CCCCC1
- IC25 [1, 12]: 180 nM
- IC50 [2]: 500 nM
- IC50 [3]: Not Active

Structure (SMILES): CN(C(=O)CCCOc1ccc2c(c1)CN1CC(=O)NC1=N2)C1CCCCC1 [LIXAZINONE]
- IC50 [4]: 10.2 nM
- IC50 [5]: 110 nM
- IC25 [6]: 4.1 nM
- Ratio [7]: 10.8

Structure (SMILES): COC1=NC2=Nc3ccc(OCCCC(=O)N(C)C4CCCCC4)cc3CN2C1
- IC25 [1, 13]: 2700 nM
- IC50 [2]: 9600 nM
- IC50 [3]: Not Active

Structure (SMILES): COc1ccc(C(=O)N2CCN(c3ccc4c(c3)CCC(=O)N4)CC2)cc1OC [VESNARINONE]
- Ratio [8]: 608
- IC50 [2]: 6200 nM

Structure (SMILES): CN(Cc1ccccc1)C(=O)CCCOc1ccc2c(c1)CN1CC(=O)NC1=N2
- IC50 [5]: 980 nM
- IC25 [9]: 240 nM
- IC50 [2]: 26 nM
- Ratio [7]: 38

Structure (SMILES): CN(C(=O)CCC[S+]([O-])c1ccc2c(c1)CN1CC(=O)NC1=N2)C1CCCCC1 (stereo unspecified)
- IC25 [1, 12]: 6200 nM
- IC50 [2]: 1700 nM
- IC50 [3]: Not Active

Structure (SMILES): CN(C(=O)CCCCCOc1ccc2c(c1)CN1CC(=O)NC1=N2)C1CCCCC1
- IC50 [5]: 1900 nM
- IC25 [9]: 21 nM
- IC50 [2]: 12 nM
- Ratio [7]: 158

Structure (SMILES): CN(C(=O)CCCOc1ccc2c(c1)CN1CCNC1=N2)C1CCCCC1
- IC25 [1, 12]: 21000 nM
- IC50 [2]: 27000 nM
- IC50 [3]: Not Active

Structure (SMILES): CN(C(=O)CCCOc1ccc2c(c1)CN1C(=N2)NC(=O)[C@H]1Cc1ccccc1)C1CCCCC1
- IC25 [1, 13]: > 10000 nM
- IC50 [2]: > 10000 nM
- IC50 [3]: Not Active

Structure (SMILES): CNC(=O)CCCOc1ccc2c(c1)CN1CC(=O)NC1=N2
- IC25 [1, 13]: 1300 nM
- IC50 [2]: 1600 nM
- IC50 [3]: Not Active

Structure (SMILES): CN1C(=O)CN2Cc3cc(OCCCC(=O)N(C)C4CCCCC4)ccc3N=C21
- IC25 [1, 12]: 39000 nM
- IC50 [2]: 76000 nM
- IC50 [3]: Not Active

Structure (SMILES): O=C1CN2Cc3cc(OCCCC(=O)N4CCCCC4)ccc3N=C2N1
- IC50 [5]: 14500 nM
- IC25 [9]: 1500 nM
- IC50 [2]: 260 nM
- Ratio [7]: 56

Structure (SMILES): CC(C)[C@@H]1C(=O)NC2=Nc3ccc(OCCCC(=O)N(C)C4CCCCC4)cc3CN21
- IC25 [1, 13]: 6000 nM
- IC50 [2]: 10000 nM
- IC50 [3]: Not Active

Structure (SMILES): CN(C(=O)CCCOc1ccc2nc3n(c(=O)c2c1)CC(=O)N3)C1CCCCC1
- IC25 [9]: 2900 nM
- IC50 [2]: 5400 nM
- IC50 [3]: Not Active

Structure (SMILES): CC(C)[C@H]1C(=O)NC2=Nc3ccc(OCCCC(=O)N(C)C4CCCCC4)cc3CN21
- IC25 [1, 12]: 6400 nM
- IC50 [2]: > 10000 nM
- IC50 [3]: Not Active

Structure (SMILES): CN(C(=O)CCCOc1ccc2c(c1)CN1C(=N2)NC(=O)[C@H]1c1ccccc1)C1CCCCC1
- IC25 [1, 13]: 3300 nM
- IC50 [2]: 3300 nM
- IC50 [3]: Not Active

Structure (SMILES): CN(C(=O)CCCOc1ccc2nc3n(c(=O)c2c1)CCN3)C1CCCCC1
- IC25 [9]: 3700 nM
- IC50 [2]: 25000 nM
- IC50 [3]: Not Active

Structure (SMILES): CN(C(=O)CCCCCCOc1ccc2c(c1)CN1CC(=O)NC1=N2)C1CCCCC1
- IC50 [5]: 4600 nM
- IC25 [9]: 45 nM
- IC50 [2]: 16 nM
- Ratio [7]: 287

Structure (SMILES): CN(C(=O)CCCCOc1ccc2c(c1)CN1CC(=O)NC1=N2)C1CCCCC1
- IC50 [5]: 860 nM
- IC25 [9]: 22 nM
- IC50 [2]: 4.6 nM
- Ratio [7]: 187

Structure (SMILES): O=C(O)CCCOc1ccc2c(c1)CN1CC(=O)NC1=N2
- IC25 [1, 13]: 130 nM
- IC50 [2]: 280 nM
- IC50 [3]: Not Active

Structure (SMILES): CN(C(=O)CCCOc1ccc2c(c1)CN1C(=N2)NC(=O)[C@@H]1Cc1ccccc1)C1CCCCC1
- IC25 [1, 13]: > 10000 nM
- IC50 [2]: > 10000 nM
- IC50 [3]: Not Active

Structure (SMILES): O=C1CN2Cc3cc(OCCCC(=O)N(CCO)C4CCCCC4)ccc3N=C2N1
- IC50 [5]: 2850 nM
- IC25 [9]: 70 nM
- IC50 [2]: 12.5 nM
- Ratio [7]: 228

Structure (SMILES): CN(C(=O)CCCOc1ccc2c(c1)CN1C(=N2)NC(=O)[C@@H]1c1ccccc1)C1CCCCC1
- IC25 [1, 13]: 4200 nM
- IC50 [2]: 3800 nM
- IC50 [3]: Not Active

Structure (SMILES): CN(C(=O)CCCOc1ccc2c(c1)CN1CC(=O)NC1=N2)C(c1ccccc1)c1ccccc1
- IC50 [5]: 9200 nM
- IC25 [9]: 60 nM
- IC50 [2]: 15 nM
- Ratio [7]: 613

Structure (SMILES): CN(C(=O)CCCOc1cccc2c1NC1=NC(=O)CN1C2)C1CCCCC1
- IC50 [10]: > 100000 nM
- inhibition [11]: 20%
- IC25 [1, 12]: 1600 nM
- IC50 [3]: Not Active

Structure (SMILES): O=C(O)CN(C(=O)CCCOc1ccc2c(c1)CN1CC(=O)NC1=N2)C1CCCCC1
- IC50 [5]: 5200 nM
- IC25 [9]: 100 nM
- IC50 [2]: 5 nM
- Ratio [7]: 1040

Structure (SMILES): CN(C(=O)COc1ccc2c(c1)CN1CC(=O)NC1=N2)C1CCCCC1
- IC50 [5]: 7000 nM
- IC25 [9]: 4400 nM
- IC50 [2]: 820 nM
- Ratio [7]: 8.5
